# S1P4 antagonist: human S1P4 receptor antagonism | S1P4-expressing cells, antagonist mode, reporter read-out | inhibition, % at 4.98 µM | hit rate 0.26% among 220,000; in the data active means inhibition above about 29%;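 further: 0% = wells stimulated with agonist and 100% = vehicle wells without agonist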
# Target sequence (O95977 whole entry, looked up): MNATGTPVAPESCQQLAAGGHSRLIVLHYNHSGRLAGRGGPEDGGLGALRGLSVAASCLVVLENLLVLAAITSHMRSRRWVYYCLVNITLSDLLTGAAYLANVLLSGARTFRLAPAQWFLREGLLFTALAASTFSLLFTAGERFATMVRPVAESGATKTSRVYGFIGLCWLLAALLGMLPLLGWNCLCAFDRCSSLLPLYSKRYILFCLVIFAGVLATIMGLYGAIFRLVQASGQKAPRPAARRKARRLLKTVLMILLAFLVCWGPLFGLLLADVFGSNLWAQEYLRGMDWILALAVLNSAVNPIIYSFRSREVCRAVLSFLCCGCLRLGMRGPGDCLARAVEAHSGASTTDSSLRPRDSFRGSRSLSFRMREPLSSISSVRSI
# MDM2 E3 inh: inhibitors of human Mdm2 E3 ubiquitin ligase; hit rate 0.11% among 210,000; Q00987; cell-based MDM2 ubiquitination luciferase reporter, 2 h; 0 = plate control, 100 = twice control, blank-subtracted; signal enhancement, % at 5 µM;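 active means signal enhancement of 30% or more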;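 further: luminescence tracks abundance of the self-degrading MDM2-luciferase fusion protein; higher signal means inhibition of MDM2 E3 ligase activity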
#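 Assay system: mammalian cells stably expressing self-ubiquitinating, self-degrading MDM2 E3–luciferase fusion. Quantity: 2000 cells in each well. Medium: DMEM culture medium. Compound dosing: single-point 5 µM. Timing: cell settling 4 h, compound treatment 2 h, both 37 °C. Technique: luciferase luminescence. Read-out basis: percent signal gain over controls, blank-subtracted. Benchmarks: plate controls and plate blanks.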
# L major viab: Leishmania major promastigote growth inhibition; Leishmania major promastigotes, resazurin fluorescence viability; hit rate 9% among 200,000; inhibition, % at 10 µM; in the data active means inhibition above about 50%;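 further: promastigotes grown with compound for 44 hours at 28 °C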
# S1P4 agonist: agonists of human S1P4 receptor | AID 1509 | S1P4-expressing cell line, agonist reporter assay | activation, % at 4.98 µM | O95977 | hit rate 0.35% among 220,000; in the data active means activation above about 11%;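 further: 0% = DMSO vehicle and 100% = reference agonist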
# S1P3 antag: antagonists of human S1P3 receptor. inhibition, % at 4.98 µM. Q99500. AID 485. hit rate 0.27% among 170,000. CHO S1P3 NFAT-BLA reporter, FRET fluorescence, antagonist mode;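 active means inhibition above the plate cutoff, the mean inhibition of test wells on that plate plus 3 SD, cut at about 28% in these data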;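 further: cells challenged with S1P at its EC80 of 0.8 µM; blue over green emission ratio from cleaved BLA substrate after 4 h stimulation; 0% = S1P-stimulated wells and 100% = unstimulated DMSO-only wells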
# S1P4 agonist cf: confirmation of human S1P4 receptor agonists | shares compounds with S1P4 agonist | S1P4 agonist cell-based reporter assay | activation, % at 4.98 µM | hit rate 7% among 740 | AID 1523; in the data active means activation above about 12%;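 further: 0% = vehicle and 100% = full reference agonist response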
# S1P1 ag: human S1P1 agonism as S1P4 agonist counter-screen; shares compounds with S1P4 agonist; S1P1 agonist cell-based assay, activation; activation, % at 4.98 µM; hit rate 4% among 740; AID 1563; in the data active means activation above about 21%;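 further: 0% = vehicle wells and 100% = reference agonist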
# The depositor's hits bear a star; . = no result shown. This excerpt belongs to a sample that is enriched for hits.
SMILES,S1P4 antagonist,MDM2 E3 inh,L major viab,S1P4 agonist,S1P3 antag,S1P4 agonist cf,S1P1 ag
CC(C)CCNC(=O)C(=O)NC1CCCC1,13.8,-1.5,-8.6,56.6*,0.7,-2.3,-0.8
N#CCCN(/N=C/c1cccnc1)C1=NS(=O)(=O)c2ccccc21,-4.1,-5.5,17.4,47.1*,1.4,-1.4,3.1
Cc1cc(N2CCCC(C(=O)Nc3ccc4c(c3)CCC4)C2)n2ncnc2n1 (configuration not stated),11.6,-16.1,1.8,16.6*,8.9,-1.6,-4.8
C/C=C/c1ccc(OCCCNCC(C)O)c(OC)c1 (configuration not stated),-36.1,-10.5,-1.0,2.8,-17.6,.,.
CCNC(=S)NNC(=O)c1cc(C)nc2ccccc12,-4.8,-10.2,-3.9,43.7*,-7.9,-1.2,2.0
Fc1ccc(NC(=S)N2CCCC2)cc1,-26.1,.,35.4,-1.5,.,.,.
O=C(CCS(=O)(=O)c1ccc(Cl)cc1)NCCc1c[nH]c2ccccc12,-14.3,8.0,32.4,-0.1,-5.0,.,.
Cc1cccc(NC(=S)NCCSc2ccc(Cl)cc2)c1,3.8,-1.8,15.7,-1.8,-9.9,.,.
Cn1c(=NC(=O)c2ccccc2[N+](=O)[O-])sc2cccc(F)c21,2.9,-19.3,.,11.2*,11.8,-2.7,1.2
C=CCn1c(O)c(N=NC(=O)CNC(=O)c2ccco2)c2ccccc21,-28.0,-6.1,33.1,1.0,-7.8,.,.
Cc1ccc(-c2csc(/C(C#N)=C(\O)CCl)n2)cc1,-22.7,-3.8,-3.0,19.5*,2.7,-2.6,-4.7
C/C(=N\NC(=O)c1ccc(NS(=O)(=O)c2cccs2)cc1)c1ccc(Cl)cc1,-18.8,-4.4,-1.1,0.3,-9.0,.,.
CCCOc1ccc(C2C(C(=O)OC)=CN(CCOC)C=C2C(=O)OC)cc1,-31.3,-10.6,14.8,12.2*,3.7,1.1,10.2
N#Cc1ccc(CSc2nnc(-c3cccnc3)o2)cc1,-15.3,-3.2,-5.8,64.5*,-15.5,-2.9,-4.8
CC1CN(C(=O)COC(=O)c2ccc(NC(=O)CC#N)cc2)CC(C)O1 (configuration not stated),-5.4,-0.4,0.1,11.1*,-6.0,-2.0,-3.2
Cc1cc(NC(=O)CCC(=O)N(CC(=O)NC2CCCC2)Cc2cccs2)no1,-6.4,16.8,-5.7,32.9*,-18.4,-1.9,-2.9
Cc1ccc2c(=O)[nH]c(Cc3ccccc3C(=O)O)nc2c1,-16.0,.,.,0.7,-6.3,.,.
CCCCC1=NN(C(=O)c2ccco2)C(O)(C(F)(F)F)C1 (configuration not stated),-2.6,-9.2,2.9,-0.8,-3.7,.,.
O=C(Nc1ccnc(-c2cccnc2)n1)c1ccc(Cl)c(Cl)c1,19.2,-8.5,0.6,26.9*,.,-0.7,1.1
O=C(O)c1c2c(nc3ccc(S(=O)(=O)N4CCC(C(=O)NC5CCCCCC5)CC4)cc13)CCCC2,0.6,2.5,8.7,-0.4,-12.5,.,.
CSCCC(NC(=O)c1ccc(C(C)(C)C)cc1)C(=O)O (configuration not stated),-6.8,-4.6,2.0,-0.4,-12.4,.,.
O=C(Nc1cc(C(F)(F)F)ccc1N1CCOCC1)c1cccs1,-12.9,-10.6,-0.6,1.8,.,.,.
O=C(c1ccccc1)N1CCC(c2nc3c(nnn3Cc3ccccc3Cl)c(=O)[nH]2)CC1,-6.7,-25.6,-1.4,54.8*,.,-2.0,-1.7
COc1ccc(C2CC(=O)C=C(NNS(=O)(=O)c3ccc(C)cc3)C2)cc1 (configuration not stated),0.5,-14.8,-5.6,1.3,9.2,.,.
COc1cc(/C=N\n2nnnc2N)ccc1OCc1ccc(F)cc1,2.5,-8.9,-3.2,3.1,9.0,.,.
SMILES,S1P4 antagonist,MDM2 E3 inh,L major viab,S1P4 agonist,S1P3 antag,S1P4 agonist cf,S1P1 ag
CC1(C)CC(=O)c2sc(NS(=O)(=O)c3ccc(F)cc3)nc2C1,-13.0,-15.7,-8.8,1.2,1.9,.,.
O=C(COc1ccccc1)NCc1cccs1,-1.1,-6.5,-5.4,14.0*,.,-3.1,-3.8
COC(=O)C(C)(C)ONC(=O)Nc1ccccc1,4.9,-10.3,-5.3,194.1*,-26.7,-2.0,-2.7
COc1ccc(NC(=O)COc2ccc(C)cc2)c([N+](=O)[O-])c1,-8.3,-12.6,-2.5,2.3,-9.2,.,.
COc1ccc(CCNC(=O)CSc2nnc(-c3ccccc3)c3ccccc23)cc1OC,1.7,-10.8,9.6,-1.5,4.0,.,.
COCCCNC(=O)C1CCN(C(=O)Nc2ccc(Cl)cc2)CC1,-10.3,-6.5,2.5,60.7*,-22.3,-2.2,-5.4
CCN(c1ccccc1)S(=O)(=O)c1ccc(C(=O)Nc2nnc(COC)o2)cc1,-3.9,-19.0,3.1,1.4,-23.8,.,.
O=C(CSCc1ccc(Cl)cc1)Nc1ccc(S(=O)(=O)N2CCCCCC2)cc1,-10.7,-7.5,0.0,14.6*,-12.3,-2.6,-5.1
Cc1cc(C)nc(SCCC(=O)Nc2ccccc2Cl)n1,0.4,-8.2,12.1,-3.8,-18.4,.,.
CC(Nc1nc(-c2ccccc2O)nc2ccccc12)c1ccccc1 (configuration not stated),2.1,-8.2,.,1.5,-0.9,.,.
CC(Nc1cccnc1)=C(C#N)C#N,-7.9,0.8,-1.3,11.9*,-3.6,-2.7,15.4
Cc1cccc(NC(=O)c2cc(S(=O)(=O)c3ccccc3)ccc2Cl)c1,1.4,-19.1,5.6,2.3,.,.,.
COC(=O)C1CSC(C(=O)OC)N1C(=O)CN1CCN(c2ccc(OC)cc2)CC1 (configuration not stated),-11.0,4.5,-4.0,-0.1,15.3,.,.
O=C(NC(C(=O)c1ccccc1)N1CCCCC1)c1ccccc1 (configuration not stated),-7.2,-7.3,-2.9,-0.4,2.8,.,.
CCOc1cc(S(=O)(=O)NCCc2ccc(OC)c(OC)c2)c(OCC)cc1-n1cnnn1,-11.8,-15.8,-3.5,72.8*,.,-1.6,-0.3
O=C(COc1ccc2ccccc2c1)NNC(=O)Cc1ccccc1,-1.9,-31.9,-6.3,13.0*,4.1,-1.9,-1.2
Cn1cnc2cc(NC(=O)c3ccco3)ccc21,6.4,-19.0,-2.8,61.2*,-1.4,-1.6,-9.0
Cc1cc(C)n(-c2ccc(C(=O)Nc3sccc3C(N)=O)cc2)n1,-24.9,-14.6,45.3,11.7*,18.2,20.8*,-7.4
CC(C)Cc1nc(C(N)=O)c2[nH]c(=O)n(-c3ccc(F)cc3)c2n1,-14.2,-1.9,7.5,-0.1,-12.3,.,.
CCCNC(=O)c1ccccc1NC(=O)CN(c1ccccc1OCC)S(C)(=O)=O,-16.2,1.8,-4.5,-0.3,14.0,.,.
CC(C)NCC(O)COCCOc1ccc(C(C)(C)C)cc1 (configuration not stated),-18.8,-13.3,22.6,1.1,-0.9,.,.
Cc1ccccc1NS(=O)(=O)c1cc(OCC(N)=O)c(C)cc1Cl,1.1,-4.4,1.6,14.7*,12.7,-1.9,-4.1
COc1ccc(CCN/C=C2/CC(=O)NC2=O)cc1OC,5.2,-17.3,-5.1,16.7*,-32.2,-0.9,1.8
CCOC(=O)c1ccc(NC(=O)CCc2nc(-c3ccccc3Cl)no2)cc1,1.9,-6.5,3.7,11.9*,-6.2,-1.7,-0.1
Cc1cc(OC(=O)CNC(=O)OC(C)(C)C)c2c(C)cc(=O)oc2c1,-14.4,-3.3,-6.6,48.1*,11.3,-2.1,-7.1
